The values below come from ChEMBL document CHEMBL2057156, “Synthesis and biological evaluation of the first dual tyrosyl-DNA phosphodiesterase I (Tdp1)-topoisomerase I (Top1) inhibitors” (J Med Chem, 2012).

Experiment [1] deals with T1, DNA topoisomerase 1 (Homo sapiens) (UniProt P11387).
T1 sequence (whole entry): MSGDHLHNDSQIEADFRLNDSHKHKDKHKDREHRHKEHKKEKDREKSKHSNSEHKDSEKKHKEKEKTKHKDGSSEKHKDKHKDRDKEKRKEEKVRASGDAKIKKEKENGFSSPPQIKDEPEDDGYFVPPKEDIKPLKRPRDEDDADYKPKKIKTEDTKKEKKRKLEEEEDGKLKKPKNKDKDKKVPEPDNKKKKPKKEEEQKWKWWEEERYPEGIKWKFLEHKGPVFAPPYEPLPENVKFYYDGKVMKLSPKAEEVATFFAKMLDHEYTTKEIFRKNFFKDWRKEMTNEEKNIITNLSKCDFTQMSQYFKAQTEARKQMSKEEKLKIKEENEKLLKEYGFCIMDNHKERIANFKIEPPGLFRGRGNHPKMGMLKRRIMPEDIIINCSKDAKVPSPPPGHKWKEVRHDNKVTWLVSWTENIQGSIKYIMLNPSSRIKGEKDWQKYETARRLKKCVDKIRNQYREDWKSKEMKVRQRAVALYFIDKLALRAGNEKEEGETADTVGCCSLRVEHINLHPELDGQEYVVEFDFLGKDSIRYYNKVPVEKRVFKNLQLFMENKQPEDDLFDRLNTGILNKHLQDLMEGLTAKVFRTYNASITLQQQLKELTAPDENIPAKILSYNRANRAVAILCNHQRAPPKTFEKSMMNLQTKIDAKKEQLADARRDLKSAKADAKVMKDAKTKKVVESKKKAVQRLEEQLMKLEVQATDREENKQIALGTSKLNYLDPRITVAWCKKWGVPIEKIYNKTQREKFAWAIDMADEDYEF
As to the kind of experiment: Inhibition of human recombinant Top1-mediated DNA cleavage by polyacrylamide gel electrophoresis relative to camptothecin. Also on record: concentration or dose not given beside the values. The method in brief: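 Baculovirus-purified human recombinant Top1 was incubated for 20 min at 25 °C, with compounds at various concentrations, with about 2 nM of a 117-bp oligonucleotide 3′-end-labeled with [α-³²P]dGTP. Reactions were stopped with 0.5% SDS and run on 20% denaturing PAGE. Cleavage bands were phosphorimaged and graded semiquantitatively against 1 μM camptothecin.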

The target in experiment [2] is T2, Tyrosyl-DNA phosphodiesterase 1 (Homo sapiens, UniProt Q9NUW8). As to the kind of experiment: Inhibition of human recombinant Tdp1 using 5'-[32P]-labeled single-stranded DNA oligonucleotide containing 3'-phosphotyrosine as substrate assessed as prevention of generation of oligonucleotide with free 3'-phosphate after 15 mins by PAGE analysis.
Experiment [3] deals with T2, Tyrosyl-DNA phosphodiesterase 1. As to the kind of experiment: Inhibition of human Tdp1 in Tdp1-deficient chicken DT40 whole cell extract using 5'-[32P]-labeled single-stranded DNA oligonucleotide containing 3'-phosphotyrosine as substrate after 15 mins by PAGE analysis.
Experiment [4] in a line: Growth inhibition of human NCI60 cells. The format is functional.
The target of experiment [5] is T2, Tyrosyl-DNA phosphodiesterase 1. As to the kind of experiment: Binding affinity to human recombinant Tdp1 at 0.4 to 33 uM by surface plasmon resonance spectroscopy analysis. The method, boiled down: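 Amine-coupled to a CM5 chip to about 4000 RU; before coupling, Tdp1 (1 μM) was preloaded for 20 min with 2 μM 3′-phosphate 14-mer in 10 mM sodium acetate pH 4.5 to shield the active site, then the oligo was stripped with 1 M NaCl. Analyte was injected in 10 mM Hepes, 150 mM NaCl, 0.01% Tween 20, 5% DMSO, pH 7.5, at 30 μL/min, 25 °C. Responses were corrected against a Tdp1-free reference surface, buffer cycles and DMSO calibration.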

Active and inactive are the calls of the source. The rule behind the calls is not given here.

T2 sequence (Q9NUW8 whole entry): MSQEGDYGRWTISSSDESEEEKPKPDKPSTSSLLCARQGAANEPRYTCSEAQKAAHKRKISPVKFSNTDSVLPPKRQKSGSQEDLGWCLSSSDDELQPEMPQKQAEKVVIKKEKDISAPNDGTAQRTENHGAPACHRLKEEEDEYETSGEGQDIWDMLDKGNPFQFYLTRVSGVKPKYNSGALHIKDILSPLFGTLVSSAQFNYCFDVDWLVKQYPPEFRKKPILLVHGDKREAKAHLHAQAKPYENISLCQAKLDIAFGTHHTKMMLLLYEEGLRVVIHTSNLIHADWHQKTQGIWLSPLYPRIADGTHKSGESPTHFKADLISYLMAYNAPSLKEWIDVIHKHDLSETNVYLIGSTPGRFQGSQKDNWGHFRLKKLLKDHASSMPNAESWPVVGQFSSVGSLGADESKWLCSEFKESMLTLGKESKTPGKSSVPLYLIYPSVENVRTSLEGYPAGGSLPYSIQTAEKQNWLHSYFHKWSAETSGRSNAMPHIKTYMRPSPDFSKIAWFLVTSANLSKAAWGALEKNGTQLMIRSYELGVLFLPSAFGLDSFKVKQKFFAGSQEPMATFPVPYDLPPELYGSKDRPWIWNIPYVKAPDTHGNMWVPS

As to `NCCn1c2c(c3ccccc3c1=O)C(=O)c1ccccc1-2`, the inhibition in experiment [1] (concentration not given here) is 75%. For the same compound, the IC50 in experiment [2] was 55.3 µM; in experiment [3] it was 78 µM.
Compound `COc1cc2c3c(n(CCCNS(=O)(=O)c4ccccc4)c(=O)c2cc1OC)-c1ccccc1C3=O` yielded a GI50 in experiment [4] of 1.35 µM. Further, the inhibition in experiment [1] (concentration not given here) came out at 75%. Besides, the IC50 in experiment [2] was above 111 µM.
Consider `NCCCCCn1c2c(c3ccccc3c1=O)C(=O)c1ccccc1-2`, for which, in experiment [1] (concentration not given here), the inhibition worked out at 0%. Moreover, the IC50 in experiment [2] came to 17.5 µM; in experiment [3], 28 µM.
Take `NCCCCCCCCn1c2c(c3ccccc3c1=O)C(=O)c1ccccc1-2`: the inhibition in experiment [1] (concentration not given here) is 20%. The IC50 in experiment [2] stood at 48 µM; in experiment [3], 49 µM.
Consider `NCCCCn1c2c(c3ccccc3c1=O)C(=O)c1ccccc1-2`, for which the inhibition in experiment [1] (concentration not given here) was found to be 75%. In experiment [3], this compound showed an IC50 of 23.4 µM.
As for `O=C1c2ccccc2-c2c1c1ccc([N+](=O)[O-])cc1c(=O)n2CCCNS(=O)(=O)c1ccccc1`, the GI50 in experiment [4] turned out to be 0.046 µM. For the same compound, the inhibition in experiment [1] (concentration not given here) worked out at 100%. For the same compound, the IC50 in experiment [2] is above 111 µM.
Consider `NCCCCCCCCCCCn1c2c(c3ccccc3c1=O)C(=O)c1ccccc1-2`, for which the inhibition in experiment [1] (concentration not given here) came to 20%. Further, the IC50 amounted to 12.8 µM in experiment [2] and 14.1 µM in experiment [3].
The corresponding values for `NCCCCCCCn1c2c(c3ccccc3c1=O)C(=O)c1ccccc1-2` are 0%, 28.8 µM and 31 µM.
For `NCCCCCCn1c2c(c3ccccc3c1=O)C(=O)c1ccccc1-2`, in experiment [1] (concentration not given here), the inhibition was determined as 50%. In addition, the IC50 in experiment [2] was 25 µM; in experiment [3], 35 µM.
As for `NCCCCCCCCCCCCn1c2c(c3ccccc3c1=O)C(=O)c1ccccc1-2`, the inhibition in experiment [1] (concentration not given here) was found to be 0%. The figures for the IC50 in experiment [2] and in experiment [3] were 15.1 µM and 33 µM, respectively.
In the case of `NCCCCCCCCCn1c2c(c3ccccc3c1=O)C(=O)c1ccccc1-2`, the inhibition is 0% in experiment [1] (concentration not given here) and “Dose-dependent effect” in experiment [2]. Moreover, the IC50 worked out at 47 µM in experiment [2] and 48 µM in experiment [3].
`COC(=O)c1ccc2c(c1)C(=O)c1c-2n(CCCNS(=O)(=O)c2ccccc2)c(=O)c2cc(OC)c(OC)cc12` gave a GI50 in experiment [4] of 12.6 µM. The inhibition in experiment [1] (concentration not given here) was found to be 0%. Further, the IC50 in experiment [2] is above 111 µM.
Consider `NCCCCCCCCCCn1c2c(c3ccccc3c1=O)C(=O)c1ccccc1-2`, for which, in experiment [1] (concentration not given here), the inhibition was 0%. Further, the results for the half-maximal inhibitory concentration (IC50) in experiment [2] and in experiment [3] were 14.1 µM and 21.3 µM, respectively.
`NCCCn1c2c(c3ccccc3c1=O)C(=O)c1ccccc1-2`: in experiment [5], the outcome was Active. For the same compound, the inhibition in experiment [1] (concentration not given here) was found to be 75%. In experiment [3], this compound showed an IC50 of 29.5 µM.
As to `O=C1c2cc(-c3ccccc3)ccc2-c2c1c1ccc([N+](=O)[O-])cc1c(=O)n2CCCNS(=O)(=O)c1ccccc1`, in experiment [4], it took 0.55 µM to inhibit growth by half (GI50). Further, in experiment [1] (concentration not given here), the inhibition is 0%. Also, in experiment [2], the IC50 is above 111 µM.
With `O=C1c2ccccc2-c2c1c1ccccc1c(=O)n2CCCCCCCCCCCCNS(=O)(=O)c1ccc(Br)cc1`, the inhibition entry in experiment [1] is “inactive”. In experiment [2], the IC50 is above 111 µM.
For the compound `CS(=O)(=O)NCCCCCn1c2c(c3ccccc3c1=O)C(=O)c1ccccc1-2`, the inhibition entry in experiment [1] was “inactive”. In addition, the IC50 in experiment [2] was above 111 µM.
In experiment [4], `O=C1c2ccccc2-c2c1c1cc3c(cc1c(=O)n2CCCNS(=O)(=O)c1ccccc1)OCO3` yielded a GI50 of 0.617 µM. The inhibition in experiment [1] (concentration not given here) turned out to be 50%. In addition, in experiment [2], the IC50 is above 111 µM.
As to `O=C1c2ccccc2-c2c1c1ccccc1c(=O)n2CCCCCCNS(=O)(=O)c1ccc(Br)cc1`, in experiment [1], the inhibition result is “inactive”. Also, the IC50 in experiment [2] is above 111 µM.
The corresponding values for `Cc1ccc(S(=O)(=O)NCCCn2c3c(c4ccccc4c2=O)C(=O)c2ccccc2-3)cc1` are “inactive” and above 111 µM.
